Screening data deposited in PubChem by The Scripps Research Institute Molecular Screening Center.
Sampled rows, rich in hits. Any-hit rate of the full collection: about 1.5%.
CHRM4 agonist: agonists of human muscarinic M4 receptor (CHRM4); actives 0.14% (n = 360,000); activation, % at 3 µM; CHO-K1 hM4/Gqi5, Fluo-8 calcium fluorescence; vehicle 0%, full acetylcholine response 100%;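 active = activation above the run mean over all test wells plus 3 SD, cut at about 32% in these data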;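 note: peak over basal fluorescence ratio per well then scaled between controls; 0% = DMSO wells and 100% = acetylcholine at EC100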
OXTR ag: human OXTR agonism; P30559; CHO-OTR cells, Fluo-8 calcium fluorescence; normalized: DMSO 0%, oxytocin 100%; activation, % at 3 µM; actives 0.32% (n = 320,000);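 active = activation above the mean of all tested compounds plus 3 SD, cutoff set per screening run, cut at about 20% in these data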;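 note: peak over basal fluorescence ratio from a 100 s FLIPR kinetic read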
V1aR counter: V1a receptor agonism, counter-screen for OXTR agonists; P37288; CHO-V1R cells, Fluo-8 calcium fluorescence, agonist mode; 0% DMSO, 100% 3 nM vasopressin; activation, % at 3 µM; actives 0.25% (n = 320,000); AID 2797;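 active = activation above the mean activation of all tested compounds plus 3 SD, per screening run, cut at about 20% in these data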;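 note: signal is peak over basal fluorescence ratio across a 100 second FLIPR read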
Target sequence (P37288 whole entry, looked up): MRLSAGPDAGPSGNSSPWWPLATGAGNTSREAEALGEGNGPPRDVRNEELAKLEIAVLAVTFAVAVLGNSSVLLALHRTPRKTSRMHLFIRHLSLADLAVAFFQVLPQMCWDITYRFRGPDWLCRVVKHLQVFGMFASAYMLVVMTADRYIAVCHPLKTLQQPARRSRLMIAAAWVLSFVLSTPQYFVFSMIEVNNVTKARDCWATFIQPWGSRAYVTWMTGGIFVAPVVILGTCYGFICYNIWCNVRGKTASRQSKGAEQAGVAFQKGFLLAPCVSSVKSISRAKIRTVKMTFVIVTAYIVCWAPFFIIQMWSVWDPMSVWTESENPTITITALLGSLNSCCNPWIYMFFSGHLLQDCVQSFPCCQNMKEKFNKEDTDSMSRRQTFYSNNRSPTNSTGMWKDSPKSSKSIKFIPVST
CHRM4 PAM: CHRM4 positive allosteric modulation; P08173; CHO-K1 hM4/Gqi5, Fluo-8 calcium fluorescence, ACh EC20; 0% = ACh EC20, 100% = maximal ACh; activation, % at 3 µM; actives 0.4% (n = 360,000); AID 624126;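 active = activation above its plate's cutoff, the mean activation of sample wells plus 3 SD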
CHRM4 antagonist: antagonists of human muscarinic M4 receptor (CHRM4). P08173. CHO-hM4 cells, ACh EC80, Fluo-8 calcium fluorescence. inhibition, % at 3 µM. actives 0.73% (n = 360,000). AID 624125;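 active = inhibition above its plate's cutoff, the mean inhibition of sample wells plus 3 SD, cut at about 27% in these data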;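 note: 0% = acetylcholine EC80 with DMSO and 100% = DMSO without agonist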
OXTR potentiate: potentiators of human oxytocin receptor; actives 0.061% (n = 320,000); CHO-OTR cells, Fluo-8 calcium fluorescence, potentiator mode; 0% = oxytocin EC15, 100% = EC100; AID 2445; activation, % at 3 µM; P30559;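 active = activation above that plate's cutoff, the mean activation of tested compounds plus 3 SD, cut at about 6.6% in these data, passing the limit was not always enough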;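 note: 100% uses oxytocin at 75 nM as the full agonist control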
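test system = CHO-OTR cells, human receptor | compound = single-point 3.0 µM | schedule = 6 min compound pre-incubation at room temperature, 100 s kinetic read | signal = Fluo-8 no-wash calcium dye fluorescence, excitation 470-495 nm, emission 515-575 nm | repeats = single well per compound, singlicate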
* marks the source's active call; other numbers are inactive results.

Results for O=C(CC[C@H]1O[C@@H](n2ccc(=O)[nH]c2=O)[C@H](O)[C@@H]1O)N[C@H](Cc1ccccc1)C(=O)NC1CCCCC1 ?
CHRM4 agonist: 2; CHRM4 PAM: 0; CHRM4 antagonist: -4

Results for Nc1cc(=O)[nH]c(SCC(=O)Nc2ccccc2Sc2ccc(Cl)cc2)n1 ?
CHRM4 agonist: 3; OXTR ag: 1; V1aR counter: -1; CHRM4 PAM: -4; CHRM4 antagonist: 9; OXTR potentiate: -15

Results for Cc1ccc(CN(Cc2cc3cccc(C)c3[nH]c2=O)C(=S)NCCCN(C)C)cc1 ?
CHRM4 agonist: 10; OXTR ag: 5; V1aR counter: 2; CHRM4 PAM: -5; CHRM4 antagonist: 7; OXTR potentiate: -7

Results for COc1cc(/C=C(\C#N)c2nc3ccc(C)cc3[nH]2)c([N+](=O)[O-])cc1OC ?
CHRM4 agonist: 4; OXTR ag: 5; V1aR counter: -1; CHRM4 PAM: 1; CHRM4 antagonist: -8; OXTR potentiate: -5

Results for Cc1ccc(NC(=O)C2(C)Cc3ccccc3C(=O)O2)cc1 (stereo unspecified) ?
CHRM4 agonist: 2; OXTR ag: -1; V1aR counter: 1; CHRM4 PAM: 25*; CHRM4 antagonist: -5; OXTR potentiate: -13

What do the screens show for `CNC(=O)c1nnsc1S(=O)c1ccc(Cl)cc1` (stereo unspecified)?
CHRM4 agonist: 4; CHRM4 PAM: -2; CHRM4 antagonist: 28*

What do the screens show for `CSC1=NSC2=NC(=O)/C(=C/c3coc4ccccc4c3=O)C(=N)N12`?
CHRM4 agonist: 33*; OXTR ag: 176*; V1aR counter: 88*; CHRM4 PAM: -12; CHRM4 antagonist: 18; OXTR potentiate: -12

Results for CSC1=NSC2=NC(=O)/C(=C\c3cccs3)C(=N)N12 ?
CHRM4 agonist: 2; OXTR ag: 2; V1aR counter: 1; CHRM4 PAM: -1; CHRM4 antagonist: 3; OXTR potentiate: -4

How did CCC(C(=O)N1CCOCC1)n1c2ccccc2c2nc(=O)cc(C)n21 (stereo unspecified) do in these assays?
CHRM4 agonist: 1; OXTR ag: 0; V1aR counter: 1; CHRM4 PAM: 6; CHRM4 antagonist: -12; OXTR potentiate: -9

What do the screens show for `COc1ccc(N(C(=O)COc2ccccc2OC)S(=O)(=O)c2ccc(C)cc2)cc1`?
CHRM4 agonist: 1; OXTR ag: 1; V1aR counter: 0; CHRM4 PAM: 26*; CHRM4 antagonist: -6; OXTR potentiate: -21

How did C=CCN(c1ccccc1)S(=O)(=O)c1ccc(Cl)c(C(=O)OCC(=O)c2[nH]c(C)c(C(C)=O)c2C)c1 do in these assays?
CHRM4 agonist: 6; OXTR ag: -1; V1aR counter: 1; CHRM4 PAM: -30; CHRM4 antagonist: 27*; OXTR potentiate: -8

Results for COc1ccccc1-c1nnc(SCC(=O)Nc2ccc(S(N)(=O)=O)cc2)n1N ?
CHRM4 agonist: 0; OXTR ag: 0; V1aR counter: 0; CHRM4 PAM: 7; CHRM4 antagonist: 3; OXTR potentiate: 0

How did O=C(O)C12CC3CC(C1)CC(n1ncc(N4CCN(c5ccccc5)CC4)c(Cl)c1=O)(C3)C2 do in these assays?
CHRM4 agonist: 0; OXTR ag: 0; V1aR counter: 0; CHRM4 PAM: -4; CHRM4 antagonist: -12; OXTR potentiate: -6

What do the screens show for `O=C1NC[C@@H](CCCCN2C[C@H](Cc3ccccc3)N(Cc3ccccc3)C(=O)C2=O)N(CCc2ccccc2)C1=O`?
CHRM4 agonist: 0; CHRM4 PAM: -3; CHRM4 antagonist: 4

Results for CCNc1nc(NC(C)C)nc(NS(=O)(=O)c2ccc(N)cc2)n1 ?
CHRM4 agonist: 1; OXTR ag: 1; V1aR counter: 0; CHRM4 PAM: 30*; CHRM4 antagonist: -17; OXTR potentiate: -16

How did Cc1ccc(Oc2ncccc2CO)cc1 do in these assays?
CHRM4 agonist: 2; OXTR ag: 0; V1aR counter: 0; CHRM4 PAM: 26*; CHRM4 antagonist: -4; OXTR potentiate: -3

What do the screens show for `COc1cccc(OC)c1NC(=O)C1CCCN1C(=O)Nc1cccc(Cl)c1` (stereo unspecified)?
CHRM4 agonist: 2; OXTR ag: 0; V1aR counter: 0; CHRM4 PAM: -1; CHRM4 antagonist: -14; OXTR potentiate: -14

How did Nc1ccc2c3c(cccc13)CC2 do in these assays?
CHRM4 agonist: 11; OXTR ag: 46*; V1aR counter: 46*; CHRM4 PAM: 15; CHRM4 antagonist: 13; OXTR potentiate: -8

How did O=C(/C(=C/c1ccc(Cl)cc1)c1nc2ccccc2[nH]1)c1cccs1 do in these assays?
CHRM4 agonist: 4; OXTR ag: 0; V1aR counter: 4; CHRM4 PAM: -16; CHRM4 antagonist: 66*; OXTR potentiate: -2

Results for Cc1sc2ncnc(N3CCC(C(=O)Nc4ccc(Br)cc4Br)CC3)c2c1C ?
CHRM4 agonist: 0; OXTR ag: -1; V1aR counter: 2; CHRM4 PAM: 22*; CHRM4 antagonist: -5; OXTR potentiate: -12

Results for Fc1ccc(COc2ccc(Cl)cc2/C=N/Nc2nc(N3CCCC3)nc(N3CCCC3)n2)cc1 ?
CHRM4 agonist: 34*; OXTR ag: 0; V1aR counter: 1; CHRM4 PAM: -15; CHRM4 antagonist: -1; OXTR potentiate: -3

Results for Cc1cccc(C)c1-n1c(C)cc(/C=C2\NC(=O)NC2=O)c1C ?
CHRM4 agonist: 0; OXTR ag: -1; V1aR counter: -1; CHRM4 PAM: 36*; CHRM4 antagonist: 1; OXTR potentiate: 0

Results for O=C(Nc1nnc(-c2ccc(F)cc2)o1)c1ccco1 ?
CHRM4 agonist: 1; OXTR ag: 0; V1aR counter: 0; CHRM4 PAM: 7; CHRM4 antagonist: -14; OXTR potentiate: -3

How did COc1ccc(-c2cc(C(=O)N(C)Cc3cccc(OC)c3OC)c3ccccc3n2)cc1OC do in these assays?
CHRM4 agonist: 17; OXTR ag: -2; V1aR counter: 0; CHRM4 PAM: -6; CHRM4 antagonist: 4; OXTR potentiate: -3

Results for CC(C)(C)N(Cc1ccccc1)C(=O)COC(=O)c1ccc(S(=O)(=O)N2CCOCC2)cc1 ?
CHRM4 agonist: 6; OXTR ag: 4; V1aR counter: 6; CHRM4 PAM: -2; CHRM4 antagonist: -5; OXTR potentiate: -6

How did CCOC(=O)c1[nH]cnc1C(=O)N1CCN(C(=O)OC(C)(C)C)CC1 do in these assays?
CHRM4 agonist: 1; OXTR ag: 0; V1aR counter: -1; CHRM4 PAM: 24*; CHRM4 antagonist: -9; OXTR potentiate: 4

Results for CC(C)C(O)(C#CCN1CCCCC1)c1ccccc1 (stereo unspecified) ?
CHRM4 agonist: 1; OXTR ag: 3; V1aR counter: 10; CHRM4 PAM: -35; CHRM4 antagonist: 98*; OXTR potentiate: 4
